Bioassay records: PubChem BioAssay, several laboratories
TLR9-MyD88 block: inhibitors of TLR9-MyD88 association in cells, primary screen, cell-based, CHO, BLA complementation, fluorescence; Toll-like receptor 9 (Homo sapiens) + Myeloid differentiation primary response protein …; CCF4 FRET ratio; inhibition, % at 4.98 µM; 0.21% of 340,000 active;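 active = inhibition above the mean over all tested compounds plus 3 SD, cut at about 21% in these data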;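 also: 0% = DMSO only wells and 100% = clavulanate BLA inhibitor control wells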
SR-BI uptake up: activators of SR-BI mediated DiI-HDL uptake, primary screen, ldlA[mSR-BI] CHO cells, DiI fluorescence; 0.096% of 320,000 active; activation, % at 12.5 µM; 3 h; 100 = double the neutral-control signal;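 active = mean replicate activation of at least 60% and every replicate at or above 60%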;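 also: 0% = median plate neutral-control signal and 100% = twice that signal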
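System: CHO ldlA[mSR-BI] cells / Medium: HEPES-buffered (25 mM, pH 7.4) F12 plus 0.5% BSA / Probe or stimulus: labelled HDL, 10 µg/mL / Doses: single compound concentration, delivered by pin transfer / Schedule: 3 h, 37 °C / Measured by: DiI fluorescence, bottom read / Measure: cell-associated DiI fluorescence as measure of HDL uptake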
Lipid droplet: inhibitors of hepatocyte lipid droplet formation, primary screen, imaging, high-throughput imaging, BODIPY stain; AML12 mouse hepatocytes, oleate lipid droplets; inhibition, % at 6.5 µM; 0.4% of 240,000 active;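 active = lipid droplet intensity inhibited by at least 50%, with more than 500 cells counted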
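Assay system: AML12 hepatocytes (mouse) / Also added: 100 µM oleic acid challenge / Times: overnight treatment with compound plus oleate / Detection: high-content imaging of BODIPY-stained droplets and DAPI nuclei / Evaluation: % inhibition of lipid droplet signal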
TLR4-MyD88 BLA: inhibitors of TLR4-MyD88 association in cells, primary screen, cell-based, HeLa CL3-4, BLA complementation, FRET ratio. 0.18% of 200,000 active. inhibition, % at 8.4 µM. Toll-like receptor 4 (Homo sapiens) + Myeloid differentiation primary response protein …. HeLa CL3-4 TLR4/MyD88 BLA complementation. AID 861, 2007; in the data active = inhibition above about 25%;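 also: 0% = vehicle and 100% = reference inhibitor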
SR-BI HDL uptake: inhibitors of SR-BI mediated HDL lipid uptake, primary screen, ldlA[mSR-BI] cells, fluorescence, single point | ldlA[mSR-BI] CHO cells, DiI-HDL uptake fluorescence, 3 h | inhibition, % at 12.5 µM | 0.96% of 320,000 active | Scavenger receptor class B member 1 (Mus musculus), Q61009;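 active = mean replicate inhibition of at least 70% and a set share of replicates each scoring 70 or more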;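 also: 0% = median of neutral control wells and 100% = median of positive control wells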
NOD2 RIPK2 PPI: NOD2-RIPK2 binding disruptors in cells, primary screen, fluorescence, CHO cells, BLA complementation. 0.38% of 360,000 active. CCF4 ratio. Receptor-interacting serine/threonine-protein kinase 2 (Homo sapiens), O43353. AID 624267, 2012. inhibition, % at 4.98 µM; in the data active = inhibition above about 21%;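 also: 0% = vehicle only and 100% = reference blocker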
NOD2-RIPK2 conf: NOD2-RIPK2 binding disruptors, retest, confirmation, fluorescence, CHO cells, BLA complementation, triplicate | shares compounds with NOD2 RIPK2 PPI | CCF4 FRET | inhibition, % at 4.98 µM | 70% of 1,200 active | AID 624370, 2012;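 active = mean inhibition across replicates above a set limit taken from the earlier primary screen, cut at about 21% in these data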;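 also: 0% = DMSO-only wells and the high end = clavulanate BLA-blocked wells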
BLA counter: counter-screen for NOD2-RIPK2 interaction inhibitors: BLA reporter; shares compounds with NOD2 RIPK2 PPI; CHO BLA reporter, CCF4 FRET ratio, counterscreen; inhibition, % at 4.98 µM; 57% of 1,200 active; AID 624371;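 active = mean inhibition above the low-control mean inhibition plus three low-control SD, cut at about 11% in these data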;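 also: 0% = DMSO only wells and 100% = clavulanate high control wells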
Starred values were filed as active, the others as inactive. The list is not random: actives were taken first. Their share in the collection is about 1.6%.

How did COc1ccc(C(=O)NCC(=O)OCc2ccc(Cl)cc2Cl)cc1OC do in these assays?
TLR9-MyD88 block: -0.1; SR-BI uptake up: 7.8; SR-BI HDL uptake: -7.8; NOD2 RIPK2 PPI: 5.6

What do the screens show for `COC(=O)c1ccc(CNC(=O)/C=C/c2cc([N+](=O)[O-])ccc2OC(F)F)cc1`?
TLR9-MyD88 block: -10.6; SR-BI uptake up: -30.3; Lipid droplet: -1.0; TLR4-MyD88 BLA: 3.3; SR-BI HDL uptake: 30.3; NOD2 RIPK2 PPI: -0.5

Results for O=C(Nc1ccc2ccccc2c1)C(c1ccccc1F)n1c(=O)c(-c2cc3ccccc3[nH]2)nc2ccccc21 (stereo unspecified) ?
NOD2 RIPK2 PPI: 44.9*; NOD2-RIPK2 conf: 41.8*; BLA counter: 66.7*

How did O=C(Cn1ncc(Cl)c(Cl)c1=O)NCC1CCCCC1 do in these assays?
TLR9-MyD88 block: 10.9; SR-BI uptake up: 20.1; Lipid droplet: -3.3; TLR4-MyD88 BLA: 21.0; SR-BI HDL uptake: -20.1; NOD2 RIPK2 PPI: 21.4*; NOD2-RIPK2 conf: 29.1*; BLA counter: -1.8

How did CC(C)(C)c1nc2c(C#N)c(-c3ccc(Cl)cc3)ccn2n1 do in these assays?
TLR9-MyD88 block: 2.4; SR-BI uptake up: -35.3; Lipid droplet: 16.9; TLR4-MyD88 BLA: 1.2; SR-BI HDL uptake: 35.3; NOD2 RIPK2 PPI: 23.8*; NOD2-RIPK2 conf: 2.3; BLA counter: -1.9

What do the screens show for `COc1ccc(C(=O)Nc2ccc(N3CCCCC3)cc2)cc1Br`?
TLR9-MyD88 block: -17.4; SR-BI uptake up: -61.9; Lipid droplet: 17.8; TLR4-MyD88 BLA: -9.7; SR-BI HDL uptake: 61.9; NOD2 RIPK2 PPI: 10.3

Results for COc1ccc2c(c1)sc1nc(-c3ccccc3)cn12 ?
TLR9-MyD88 block: -8.2; SR-BI uptake up: -48.9; Lipid droplet: -143.9; TLR4-MyD88 BLA: -5.3; SR-BI HDL uptake: 48.9; NOD2 RIPK2 PPI: 40.0*; NOD2-RIPK2 conf: 9.4; BLA counter: -0.7

What do the screens show for `CCCNc1cc(=S)nc(N)[nH]1`?
TLR9-MyD88 block: -8.8; SR-BI uptake up: -18.8; Lipid droplet: 1.0; SR-BI HDL uptake: 18.8; NOD2 RIPK2 PPI: -9.5

Results for CC1CCN(Cc2cc(=O)oc3cc(O)c(Cl)cc23)CC1 ?
TLR9-MyD88 block: 6.7; SR-BI uptake up: inconclusive; Lipid droplet: -16.9; SR-BI HDL uptake: -61.6; NOD2 RIPK2 PPI: 31.1*; NOD2-RIPK2 conf: 32.5*; BLA counter: 49.5*

Results for COc1cccc(C2=CC(c3ccc(N(C)C)cc3)n3nnnc3N2)c1 (stereo unspecified) ?
TLR9-MyD88 block: 8.3; SR-BI uptake up: 1.2; TLR4-MyD88 BLA: -2.1; SR-BI HDL uptake: -1.2; NOD2 RIPK2 PPI: 12.4

Results for O=C(COC(=O)COc1ccccc1)Nc1ccc(Br)cc1Br ?
TLR9-MyD88 block: -12.1; SR-BI uptake up: 28.0; SR-BI HDL uptake: -28.0; NOD2 RIPK2 PPI: 1.6

What do the screens show for `N#Cc1ccc2sn(-c3ccccc3)c(=O)c2c1`?
TLR9-MyD88 block: 10.5; NOD2 RIPK2 PPI: 24.8*; NOD2-RIPK2 conf: 50.0*; BLA counter: 11.7*

Results for O=C(NCc1cccnc1)/C(=C\c1ccc(-c2cccc(Cl)c2)o1)S(=O)(=O)c1ccccc1 ?
TLR9-MyD88 block: 13.0; SR-BI uptake up: 8.1; Lipid droplet: -0.6; TLR4-MyD88 BLA: -3.0; SR-BI HDL uptake: -8.1; NOD2 RIPK2 PPI: 35.1*; NOD2-RIPK2 conf: 47.6*; BLA counter: 4.0
